Measured values taken from ChEMBL document CHEMBL1153120, “Synthesis and antiplasmodial activity of novel 2,4-diaminopyrimidines” (Bioorg Med Chem Lett, 2010).
Values after ≈ are worked out from the molar mass of the structure shown.

How the values were obtained:
Plasmodium falciparum [1] = experiment: Antiplasmodial activity against Plasmodium falciparum 3D7; format: functional, organism-based
How it was run: (§1)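 P. falciparum cultures (lab strain 3D7; multidrug-resistant Southeast Asian isolate Dd2) were exposed to compound for 72 h. Parasite viability was read out by DAPI staining.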

Plasmodium falciparum [2] = experiment: Antiplasmodial activity against Plasmodium falciparum Dd2; format: functional, organism-based; how it was run: as §1
[3] = target: Voltage-gated inwardly rectifying potassium channel KCNH2 (Homo sapiens, UniProt Q12809); experiment: Inhibition of human ERG channel
Sequence of Voltage-gated inwardly rectifying potassium channel KCNH2 (Q12809 whole entry): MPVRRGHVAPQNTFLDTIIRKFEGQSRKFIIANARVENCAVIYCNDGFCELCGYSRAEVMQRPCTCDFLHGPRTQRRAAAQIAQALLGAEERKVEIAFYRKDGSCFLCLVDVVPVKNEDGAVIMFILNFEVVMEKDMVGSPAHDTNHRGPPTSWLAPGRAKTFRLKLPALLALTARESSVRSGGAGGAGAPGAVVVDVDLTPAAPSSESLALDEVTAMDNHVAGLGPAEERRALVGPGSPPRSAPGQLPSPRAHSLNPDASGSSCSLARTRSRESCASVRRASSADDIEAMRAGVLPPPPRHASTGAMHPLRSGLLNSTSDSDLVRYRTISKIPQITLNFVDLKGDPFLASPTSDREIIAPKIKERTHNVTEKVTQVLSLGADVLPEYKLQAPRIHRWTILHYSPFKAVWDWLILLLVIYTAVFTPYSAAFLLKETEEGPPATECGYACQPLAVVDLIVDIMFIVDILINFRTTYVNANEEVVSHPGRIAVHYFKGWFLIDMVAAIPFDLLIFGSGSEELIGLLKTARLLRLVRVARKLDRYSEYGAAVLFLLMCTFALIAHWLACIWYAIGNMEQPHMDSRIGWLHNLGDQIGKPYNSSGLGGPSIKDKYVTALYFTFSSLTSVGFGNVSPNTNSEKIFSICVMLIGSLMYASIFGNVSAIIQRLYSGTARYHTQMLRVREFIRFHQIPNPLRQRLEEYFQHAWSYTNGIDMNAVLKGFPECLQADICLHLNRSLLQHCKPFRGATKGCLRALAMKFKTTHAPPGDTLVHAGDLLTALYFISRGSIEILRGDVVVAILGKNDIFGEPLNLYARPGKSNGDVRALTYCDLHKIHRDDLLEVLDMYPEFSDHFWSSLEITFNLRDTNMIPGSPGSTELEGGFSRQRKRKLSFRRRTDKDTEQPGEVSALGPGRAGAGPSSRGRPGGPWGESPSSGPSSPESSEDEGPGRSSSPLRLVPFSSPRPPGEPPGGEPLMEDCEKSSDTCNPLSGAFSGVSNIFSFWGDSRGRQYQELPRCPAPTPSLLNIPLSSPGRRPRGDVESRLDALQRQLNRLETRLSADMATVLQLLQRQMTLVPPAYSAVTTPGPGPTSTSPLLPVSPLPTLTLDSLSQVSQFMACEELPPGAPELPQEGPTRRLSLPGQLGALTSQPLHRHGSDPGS

[4] = Lipophilicity, log D of the compound; format: physicochemical; settings: octanol/water
How it was run: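 Log D was measured at pH 7.4 as the partitioning of compound between an aqueous layer and a second phase.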

Liver microsomes [5] = experiment: Intrinsic clearance in human liver microsomes measured […]; format: ADME, Microsome
Liver microsomes [6] = experiment: Intrinsic clearance in rat liver microsomes measured […]; format: ADME, Microsome
[7] = Solubility at pH 7.4; format: physicochemical; settings: buffer
Cytochrome P450 1A2 = target: T1, Cytochrome P450 1A2 (Homo sapiens, UniProt P05177); experiment: Inhibition of human CYP1A2; format: ADME
T1 sequence (P05177 whole entry): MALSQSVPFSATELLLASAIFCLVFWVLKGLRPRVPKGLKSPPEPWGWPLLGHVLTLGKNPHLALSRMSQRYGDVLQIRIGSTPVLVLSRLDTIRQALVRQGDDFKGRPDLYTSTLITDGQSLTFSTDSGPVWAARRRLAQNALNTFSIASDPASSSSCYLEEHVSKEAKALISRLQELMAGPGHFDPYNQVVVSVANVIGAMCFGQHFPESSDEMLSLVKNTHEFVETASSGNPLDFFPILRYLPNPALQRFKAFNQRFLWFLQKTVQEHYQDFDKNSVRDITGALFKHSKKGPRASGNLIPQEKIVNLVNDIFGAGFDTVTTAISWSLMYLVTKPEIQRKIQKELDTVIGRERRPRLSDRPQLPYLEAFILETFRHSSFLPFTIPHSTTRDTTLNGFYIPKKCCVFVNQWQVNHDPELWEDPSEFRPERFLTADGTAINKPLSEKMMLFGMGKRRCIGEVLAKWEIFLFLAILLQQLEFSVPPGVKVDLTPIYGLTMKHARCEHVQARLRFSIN

Cytochrome P450 2C9 = Cytochrome P450 2C9 (Homo sapiens, UniProt P11712); experiment: Inhibition of human CYP2C9; format: ADME
Sequence of Cytochrome P450 2C9 (P11712 whole entry): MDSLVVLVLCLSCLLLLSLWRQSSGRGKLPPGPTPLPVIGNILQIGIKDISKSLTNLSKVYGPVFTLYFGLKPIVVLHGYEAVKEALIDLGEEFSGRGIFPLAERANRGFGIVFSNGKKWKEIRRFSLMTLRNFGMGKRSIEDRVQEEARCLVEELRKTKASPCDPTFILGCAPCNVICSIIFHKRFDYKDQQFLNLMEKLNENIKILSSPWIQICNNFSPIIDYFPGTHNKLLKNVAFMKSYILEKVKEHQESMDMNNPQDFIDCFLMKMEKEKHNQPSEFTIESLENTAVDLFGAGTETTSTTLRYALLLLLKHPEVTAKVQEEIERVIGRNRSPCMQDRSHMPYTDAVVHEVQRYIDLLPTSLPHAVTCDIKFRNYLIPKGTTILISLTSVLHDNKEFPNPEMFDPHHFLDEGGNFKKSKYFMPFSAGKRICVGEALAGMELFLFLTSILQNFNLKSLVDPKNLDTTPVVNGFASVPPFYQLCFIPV

Cytochrome P450 2C19 = Cytochrome P450 2C19 (Homo sapiens, UniProt P33261); experiment: Inhibition of human CYP2C19; format: ADME
Sequence of Cytochrome P450 2C19 (P33261 whole entry): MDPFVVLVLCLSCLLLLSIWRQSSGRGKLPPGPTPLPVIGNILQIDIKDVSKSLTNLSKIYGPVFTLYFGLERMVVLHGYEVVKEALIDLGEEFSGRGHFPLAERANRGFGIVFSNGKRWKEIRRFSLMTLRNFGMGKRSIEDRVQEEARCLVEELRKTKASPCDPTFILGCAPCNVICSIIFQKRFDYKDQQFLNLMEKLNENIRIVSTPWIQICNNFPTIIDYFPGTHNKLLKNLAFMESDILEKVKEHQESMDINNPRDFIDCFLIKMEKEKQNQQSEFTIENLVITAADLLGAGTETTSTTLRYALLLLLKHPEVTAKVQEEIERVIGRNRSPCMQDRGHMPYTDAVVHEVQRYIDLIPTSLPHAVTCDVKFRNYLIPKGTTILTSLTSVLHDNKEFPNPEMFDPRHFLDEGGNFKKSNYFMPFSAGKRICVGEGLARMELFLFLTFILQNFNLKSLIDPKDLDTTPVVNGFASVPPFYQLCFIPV

Cytochrome P450 2D6 = Cytochrome P450 2D6 (Homo sapiens, UniProt P10635); experiment: Inhibition of human CYP2D6; format: ADME
Sequence of Cytochrome P450 2D6 (P10635 whole entry): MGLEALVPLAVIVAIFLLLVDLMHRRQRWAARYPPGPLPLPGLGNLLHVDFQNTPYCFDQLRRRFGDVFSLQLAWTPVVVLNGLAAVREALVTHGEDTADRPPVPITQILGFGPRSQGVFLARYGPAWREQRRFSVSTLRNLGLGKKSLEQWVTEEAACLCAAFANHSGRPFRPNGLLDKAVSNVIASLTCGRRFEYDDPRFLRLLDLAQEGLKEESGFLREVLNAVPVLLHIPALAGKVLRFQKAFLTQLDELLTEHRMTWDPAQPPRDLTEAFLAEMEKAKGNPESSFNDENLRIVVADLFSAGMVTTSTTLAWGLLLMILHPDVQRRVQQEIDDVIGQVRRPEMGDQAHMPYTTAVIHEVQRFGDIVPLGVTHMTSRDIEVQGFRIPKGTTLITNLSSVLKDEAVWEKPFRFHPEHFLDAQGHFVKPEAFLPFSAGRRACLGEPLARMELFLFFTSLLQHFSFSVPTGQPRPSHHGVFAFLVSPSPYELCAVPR

Cytochrome P450 3A4 = Cytochrome P450 3A4 (Homo sapiens, UniProt P08684); experiment: Inhibition of human CYP3A4; format: ADME
Sequence of Cytochrome P450 3A4 (P08684 whole entry): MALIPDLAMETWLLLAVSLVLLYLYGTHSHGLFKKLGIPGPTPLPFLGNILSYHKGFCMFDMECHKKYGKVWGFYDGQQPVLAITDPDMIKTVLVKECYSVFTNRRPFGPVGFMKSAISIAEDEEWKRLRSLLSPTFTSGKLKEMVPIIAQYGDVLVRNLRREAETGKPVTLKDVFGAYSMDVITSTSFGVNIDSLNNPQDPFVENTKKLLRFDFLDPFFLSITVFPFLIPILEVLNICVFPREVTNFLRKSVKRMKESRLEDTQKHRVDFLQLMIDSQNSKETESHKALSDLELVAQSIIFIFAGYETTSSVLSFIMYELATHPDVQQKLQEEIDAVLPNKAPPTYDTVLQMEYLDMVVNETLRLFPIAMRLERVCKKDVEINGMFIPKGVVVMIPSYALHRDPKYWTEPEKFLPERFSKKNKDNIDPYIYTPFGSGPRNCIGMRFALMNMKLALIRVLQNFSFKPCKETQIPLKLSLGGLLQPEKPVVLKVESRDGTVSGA

[8] = Cytotoxicity against human RPTEC after 4 days by alamar blue assay; format: cell-based; settings: RPTEC cells, read-out: LC50
[9] = Cytotoxicity against human NHDF after 4 days by alamar blue assay; format: cell-based; settings: NHDF cells, read-out: LC50

Row | SMILES | EC50 (Plasmodium falciparum [1]) | EC50 (Plasmodium falciparum [2]) | also measured
1 | Cc1cc(NCc2ccccc2)nc(NCCN2CCCC2)n1 | 1080 nM | 1450 nM | –
2 | Cc1cc(NC2CCCCC2)nc(NCC23CC4CC(CC(C4)C2)C3)n1 | – | 370 nM | –
3 | FC(F)(F)c1cc(Nc2ccncc2)nc(NCc2ccc3c(c2)OCO3)n1 | – | – | IC50 [3]: 135000 nM
4 | Cc1cc(NC2CCCCC2)nc(NCCN2CCCC2)n1 | – | 2750 nM | –
5 | Cc1cc(NC(C)C)nc(NCc2ccc3c(ccn3C)c2)n1 | – | 1220 nM | –
6 | COc1cc(CNc2nc(C)cc(NC3CCCCC3)n2)cc(OC)c1OC | – | 260 nM | –
7 | Cc1cc(N(C)C2CCCCC2)nc(N[C@H](C)c2ccccc2)n1 | 630 nM | 940 nM | –
8 | Cc1cc(NCc2ccccc2)nc(NC(C)C)n1 | 1430 nM | 1050 nM | –
9 | Cc1cc(NCc2ccccc2)nc(NC2CCN(Cc3ccccc3)CC2)n1 | 160 nM | 160 nM | –
10 | Cc1cc(NC2CCCCC2)nc(N[C@@H](C)c2ccccc2)n1 | 120 nM | 500 nM | –
11 | Cc1cc(NC2CCCCC2)nc(NCc2ccc3c(c2)OCO3)n1 | – | 200 nM | –
12 | Cc1cc(Nc2ccccc2)nc(N2CCCN(C(=O)OC(C)(C)C)CC2)n1 | – | – | logD [4]: 3.95
13 | COc1cc(CNc2nc(C)cc(NC(C)C)n2)cc(OC)c1OC | – | 1920 nM | –
14 | Cc1cc(NC2CCN(Cc3ccccc3)CC2)nc(N2CCCN(C)CC2)n1 | – | – | logD [4]: 1
15 | Cc1cc(NC2CCCCC2)nc(NC2CCCCC2)n1 | – | 210 nM | –
16 | Cc1cc(NC(C)C)nc(NCCN2CCCC2)n1 | – | > 5000 nM | –
17 | Cc1cc(N(C)C2CCCCC2)nc(NCc2ccccc2)n1 | 680 nM | 1020 nM | –
18 | Cc1cc(N2CCCN(C)CC2)nc(NC2CCN(Cc3ccccc3)CC2)n1 | – | – | logD [4]: 1
19 | Cc1cc(Nc2ccccc2)nc(NCc2ccccn2)n1 | – | 2140 nM | clearance (Liver microsomes [5]): 70 µL/min/mg; clearance (Liver microsomes [6]): 114 µL/min/mg

Row | SMILES | EC50 (Plasmodium falciparum [1]) | EC50 (Plasmodium falciparum [2]) | also measured
20 | CCCCCCCNc1nc(C)cc(NC(C)C)n1 | – | 310 nM | –
21 | Cc1cc(NC2CCCCC2)nc(Nc2ccccc2)n1 | – | 230 nM | –
22 | Cc1cc(NCc2ccccc2)nc(NCC23CC4CC(CC(C4)C2)C3)n1 | 410 nM | 400 nM | –
23 | Cc1cc(N(C)C2CCCCC2)nc(N[C@@H](C)c2ccccc2)n1 | 590 nM | 690 nM | –
24 | Cc1cc(NC2CCCCC2)nc(Nc2ccccn2)n1 | > 1000 nM | > 2000 nM | –
25 | Cc1cc(Nc2ccccc2)nc(NCc2ccc3c(c2)OCO3)n1 | 110 nM | 360 nM | clearance (Liver microsomes [5]): 31.3 µL/min/mg; clearance (Liver microsomes [6]): > 119 µL/min/mg; IC50 [3]: 9500 nM
26 | Cc1cc(NC2CCCCC2)nc(N(C)Cc2ccccc2)n1 | > 10000 nM | > 10000 nM | –
27 | Cc1cc(NC(C)C)nc(Nc2ccccc2)n1 | – | 1500 nM | –
28 | Cc1cc(NC(C)C)nc(NC2CCCCC2)n1 | – | 390 nM | –
29 | Cc1cc(Nc2ccccc2)nc(NCc2ccccc2)n1 | 120 nM | 90 nM | clearance (Liver microsomes [5]): 55.2 µL/min/mg; clearance (Liver microsomes [6]): > 119 µL/min/mg
30 | Cc1cc(N2CCCN(C(=O)OC(C)(C)C)CC2)nc(NC2CCN(Cc3ccccc3)CC2)n1 | – | – | logD [4]: 2.7
31 | Cc1cc(NC2CCCCC2)nc(NCc2ccc3c(ccn3C)c2)n1 | – | 240 nM | –
32 | FC(F)(F)c1cc(Nc2ccccc2)nc(NCc2ccccn2)n1 | – | – | clearance (Liver microsomes [5]): > 99 µL/min/mg; clearance (Liver microsomes [6]): > 119 µL/min/mg; IC50 [3]: 40100 nM
33 | CCCCCCCNc1nc(C)cc(Nc2ccccc2)n1 | 90 nM | 90 nM | –
34 | Cc1cc(N2CCCNCC2)nc(NC2CCN(Cc3ccccc3)CC2)n1 | – | – | logD [4]: -0.15
35 | Cc1cc(NC2CCCCC2)nc(NC(C)C)n1 | – | 740 nM | –
36 | Cc1cc(NC2CCN(Cc3ccccc3)CC2)nc(N2CCCN(C(=O)OC(C)(C)C)CC2)n1 | – | – | logD [4]: 2.77
37 | Cc1cc(N(C)C2CCCCC2)nc(N(C)Cc2ccccc2)n1 | > 10000 nM | > 10000 nM | –
38 | Cc1cc(Nc2ccccc2)nc(NC(C)C)n1 | 280 nM | 750 nM | –

Row | SMILES | EC50 (Plasmodium falciparum [1]) | EC50 (Plasmodium falciparum [2]) | also measured
39 | Cc1cc(NCc2ccccc2)nc(Nc2ccccc2)n1 | 850 nM | 1020 nM | –
40 | FC(F)(F)c1cc(Nc2ccccc2)nc(NCc2ccncc2)n1 | – | – | clearance (Liver microsomes [5]): 56.2 µL/min/mg; clearance (Liver microsomes [6]): > 119 µL/min/mg
41 | Cc1cc(NC2CCCCC2)nc(NCc2ccccc2)n1 | 80 nM | 250 nM | solubility [7]: 26 µg/mL (≈ 87.7 µM); logD [4]: 3.9; IC50 (Cytochrome P450 1A2): 3100 nM; IC50 (Cytochrome P450 2C9): > 5000 nM; IC50 (Cytochrome P450 2C19): > 5000 nM; IC50 (Cytochrome P450 2D6): 4200 nM; IC50 (Cytochrome P450 3A4): > 5000 nM; CC50 at 96 h [8]: 7500 nM; CC50 at 96 h [9]: 7500 nM
42 | Cc1cc(NC2CCCCC2)nc(NC2CCN(Cc3ccccc3)CC2)n1 | – | 250 nM | –
43 | Cc1cc(NCc2ccccc2)nc(NC2CCCCC2)n1 | 430 nM | 1260 nM | –
44 | Cc1cc(Nc2ccccc2)nc(NCCN2CCCC2)n1 | 1460 nM | 1240 nM | –
45 | Cc1cc(NC2CCN(Cc3ccccc3)CC2)nc(N2CCCNCC2)n1 | – | – | logD [4]: -0.17
46 | Cc1cc(NC(C)C)nc(NCc2ccc3c(c2)OCO3)n1 | – | 840 nM | –
47 | Cc1cc(NC(C)C)nc(NCc2ccccc2)n1 | – | 350 nM | –
48 | Cc1cc(Nc2ccccc2)nc(N2CCCN(C)CC2)n1 | – | – | logD [4]: 1.7
49 | Cc1cc(NC(C)C)nc(NCC23CC4CC(CC(C4)C2)C3)n1 | – | 270 nM | –
50 | Cc1cc(NC(C)C)nc(NC2CCN(Cc3ccccc3)CC2)n1 | – | 810 nM | –
51 | Cc1cc(Nc2ccccc2)nc(NCc2ccc3c(ccn3C)c2)n1 | 350 nM | 590 nM | –
52 | Cc1cc(Nc2ccccc2)nc(N2CCCNCC2)n1 | – | – | logD [4]: 0.51
53 | COc1cc(CNc2nc(C)cc(NCc3ccccc3)n2)cc(OC)c1OC | 780 nM | 930 nM | –
54 | Cc1cc(NC2CCCCC2)nc(N[C@H](C)c2ccccc2)n1 | 90 nM | 420 nM | –
55 | Cc1cc(NC(C)C)nc(NC(C)C)n1 | – | 4270 nM | –
56 | CCCCCCCNc1nc(C)cc(NC2CCCCC2)n1 | – | 210 nM | –
